# Where a chain is given by its changes, count along the chain named.
# Tests used:
# AIRE–PHD1 = assay: Histone pull-down after EDTA treatment; conditions: 50 mM EDTA, overnight 4 °C prior to histone binding
# Method in brief: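 AIRE–PHD1 expressed as a glutathione-S-transferase (GST) fusion and incubated with whole histones. Bound H3 detected by western blot with anti-H3; GST-PHD protein visualised by Coomassie staining.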
# AIRE–PHD1 WT [1] = molecular target: T1, AIRE–PHD1 WT (Homo sapiens, UniProt O43918); assay: biochemical; assay type: binding
# T1 sequence (O43918 293-349 limits assumed): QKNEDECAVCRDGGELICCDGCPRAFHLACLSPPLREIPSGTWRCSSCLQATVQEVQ
# AIRE–PHD1 V301M = molecular target: T2, AIRE–PHD1 V301M (Homo sapiens, UniProt O43918, V301M); assay: Tryptophan fluorescence titration, AIRE-PHD1 V301M; assay type: binding
# T2 sequence (O43918 296-343 V301M limits assumed): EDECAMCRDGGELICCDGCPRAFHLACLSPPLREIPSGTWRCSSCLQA
# Method in brief: (§1)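 Tryptophan fluorescence spectroscopy titration of AIRE–PHD1 point mutants with histone H3 peptides: H3K4me0 for all; D297A also with H3K4me3. Dissociation constants were derived from the titrations. ND denotes binding too weak to quantify reliably.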
# AIRE–PHD1 WT [2] = molecular target: AIRE–PHD1 WT (Homo sapiens, UniProt O43918); assay: Tryptophan fluorescence titration, AIRE-PHD1 wild type; assay type: binding
# AIRE–PHD1 D297A [3] = molecular target: T3, AIRE–PHD1 D297A (Homo sapiens, UniProt O43918, D297A); assay: Isothermal titration calorimetry, AIRE-PHD1 D297A; assay type: binding
# T3 sequence (O43918 290-349 D297A): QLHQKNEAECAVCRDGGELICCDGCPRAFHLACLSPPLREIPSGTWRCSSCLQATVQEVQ
# AIRE–PHD1 D297A [4] = molecular target: T3, AIRE–PHD1 D297A; assay: Tryptophan fluorescence titration, AIRE-PHD1 D297A; assay type: binding
# Method in brief: as §1
# AIRE–PHD1 D312A [5] = molecular target: T4, AIRE–PHD1 D312A (Homo sapiens, UniProt O43918, D312A); assay: Tryptophan fluorescence titration, AIRE-PHD1 D312A; assay type: binding
# T4 sequence (O43918 296-343 D312A limits assumed): T2 sequence (O43918 296-343 V301M limits assumed) with M6V, D17A
# Method in brief: as §1
# AIRE–PHD1 D312A [6] = molecular target: T4, AIRE–PHD1 D312A; assay: Isothermal titration calorimetry, AIRE-PHD1 D312A; assay type: binding
# Method in brief: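 ITC of H3K4me0 (histone H3, non-methylated K4) peptide binding to the AIRE–PHD1 D312A mutant. Sequential heat pulses were integrated, corrected for heat of dilution, and fit to a single-site binding model by nonlinear least squares to give N, Kd, ΔH and ΔS. ND denotes binding too weak to quantify reliably.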
# AIRE–PHD1 C311Y = molecular target: T5, AIRE–PHD1 C311Y (Homo sapiens, UniProt O43918, C311Y); assay: Tryptophan fluorescence titration, AIRE-PHD1 C311Y; assay type: binding
# T5 sequence (O43918 296-343 C311Y limits assumed): T2 sequence (O43918 296-343 V301M limits assumed) with M6V, C16Y
# Method in brief: as §1
# AIRE–PHD1 wild type [7] = molecular target: AIRE–PHD1 wild type (UniProt O43918); assay: NMR titration
# AIRE–PHD1 wild type [8] = molecular target: AIRE–PHD1 wild type (UniProt O43918); assay: other fluorescence titration
# AIRE–PHD1 wild type [9] = molecular target: AIRE–PHD1 wild type (UniProt O43918); assay: ITC
compound,measurement,setting,value
O=C(O)CN(CCN(CC(=O)O)CC(=O)O)CC(=O)O [EDTA],"effect on H3 binding, in words",AIRE–PHD1,greatly reduced
C[C@H](N)C(=O)N[C@@H](CCCNC(=N)N)C(=O)N[C@H](C(=O)N[C@@H](CCCCN)C(=O)N[C@@H](CCC(N)=O)C(=O)N[C@H](C(=O)N[C@@H](C)C(=O)N[C@@H](CCCNC(=N)N)C(=O)N[C@@H](CCCCN)C(=O)N[C@@H](CO)C(=O)O)[C@@H](C)O)[C@@H](C)O [H3K4me0],Kd,AIRE–PHD1 WT [1],6.5 ± 0.2 µM
same,Kd,AIRE–PHD1 V301M,6.8 ± 0.4 µM
same,Kd,AIRE–PHD1 WT [2],4.7 ± 0.8 µM
same,Kd,AIRE–PHD1 D297A [3],147 ± 6.1 µM
same,Kd,AIRE–PHD1 D297A [4],173 ± 18.6 µM
same,Kd,AIRE–PHD1 D312A [5],> 500 µM
same,Kd,AIRE–PHD1 D312A [6],> 714 µM
same,Kd,AIRE–PHD1 C311Y,> 500 µM
"histone H3 N-terminal peptide H3K4me0 (NMR, fluorescence, ITC)",maximum average chemical shift change,AIRE–PHD1 wild type [7],0.9 p.p.m.
"histone H3 N-terminal peptide H3K4me1 (NMR, fluorescence, ITC)",Kd,AIRE–PHD1 wild type [8],21.4 µM
same,Kd,AIRE–PHD1 wild type [9],55.6 µM
"histone H3 N-terminal peptide H3K4me2 (NMR, fluorescence, ITC)",Kd,AIRE–PHD1 wild type [8],> 500 µM
same,Kd,AIRE–PHD1 wild type [9],714 µM
